The results in this text go back to ChEMBL document CHEMBL1155549, “Sialic acid-mimic peptides as hemagglutinin inhibitors for anti-influenza therapy” (J Med Chem, 2010).

Calls of active or inactive are those of the source. The rule behind the calls is not given here. Where a SMILES comes first, the peptide text is derived from it. The star is where a group is joined. Stearoyl = CCCCCCCCCCCCCCCCCC(=O)*

The nature of experiment [1]: Binding affinity to wheat germ agglutinin by phage ELISA. Set-up: species or system Triticum aestivum. A digest of the protocol: (§1)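 Wells coated with target (HA, WGA or anti-GM3 antibody) were blocked with 1% BSA/TBS. Phage in TBS was added for 2 h, washed with TBST and reblocked with 5% BSA/TBS. Detection used anti-fd antibody then peroxidase anti-rabbit IgG, 1 h each, with o-phenylenediamine read as ΔA at 492 nm, in triplicate. Phage concentration came from A260. Kd was from a linear plot of ΔA against phage concentration.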
For orientation: In an ELISA, binding on a coated surface is turned into a signal by an enzyme label.

Experiment [2] is described as follows: Binding affinity to Influenza A virus (A/Wuhan/359/1995 (H3N2)) hemagglutininin by phage ELISA. A digest of the protocol:
as §1

In experiment [3] the target is Hemagglutinin (Influenza A virus (A/Puerto Rico/8/1934(H1N1)), UniProt P03452). In words: Binding affinity to Influenza A virus (A/Puerto Rico/8/34(H1N1)) hemagglutininin by phage ELISA. In outline:
as §1

In experiment [4] the test system is Influenza A virus (A/Wyoming/03/2003(H3N2)). The experiment is described as follows: Binding affinity to Influenza A virus (A/Wyoming/03/2003 (H3N2)) hemagglutininin by avidin-biotin peroxidase complex method. A digest of the protocol: (§2)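 HA was coated at 70 μg/mL overnight at 4 °C and blocked with 1% BSA/PBS. C-terminally biotinylated peptides (5-400 μM) were added for 2 h. After PBS washes, peroxidase-streptavidin was added for 1 h, and o-phenylenediamine colour was read as ΔA at 492 nm, in triplicate. Kd came from a Scatchard plot over 20-200 μM peptide.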

In experiment [5] the test system is Influenza A virus (A/New Caledonia/20/1999(H1N1)). In words: Binding affinity to Influenza A virus (A/New Caledonia/20/1999 (H1N1)) hemagglutininin by avidin-biotin peroxidase complex method. A digest of the protocol: as §2
A further experiment has as its system Influenza A virus. The experiment is described as follows: Antiviral activity against Influenza A virus (A/Puerto Rico/8/34(H1N1)) infected in MDCK cells after 48 hrs by plaque assay. It counts as functional, organism-based. The following applies: A/Puerto Rico/8/1934(H1N1). A digest of the protocol: (§3)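 N-stearoyl peptides were serially diluted in PBS from a 2 mM stock and mixed with 50-200 pfu virus for 30 min at room temperature. The mixture was put on MDCK monolayers for 30 min at 37 °C under 5% CO2, then washed off. After 2 days, plaques were stained with crystal violet and counted. Inhibition was 100(1 - N/N0), n = 3, plotted against concentration.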

Another experiment relates to H3N2 subtype. In words: Antiviral activity against Influenza A virus (A/Aichi/2/1968(H3N2)) infected in MDCK cells after 48 hrs by plaque assay. It counts as functional, organism-based. A digest of the protocol: as §3

Broadly, the Kd is the constant that tells how readily two partners part at equilibrium. The low end stands for higher affinity, the high end for lower affinity. What is called IC50 is the concentration that gives 50% inhibition. A higher IC50 goes with weaker potency in that assay.

Sequence of Hemagglutinin (Influenza A virus (A/Puerto Rico/8/1934(H1N1)), UniProt P03452) (P03452 18-342 limits assumed): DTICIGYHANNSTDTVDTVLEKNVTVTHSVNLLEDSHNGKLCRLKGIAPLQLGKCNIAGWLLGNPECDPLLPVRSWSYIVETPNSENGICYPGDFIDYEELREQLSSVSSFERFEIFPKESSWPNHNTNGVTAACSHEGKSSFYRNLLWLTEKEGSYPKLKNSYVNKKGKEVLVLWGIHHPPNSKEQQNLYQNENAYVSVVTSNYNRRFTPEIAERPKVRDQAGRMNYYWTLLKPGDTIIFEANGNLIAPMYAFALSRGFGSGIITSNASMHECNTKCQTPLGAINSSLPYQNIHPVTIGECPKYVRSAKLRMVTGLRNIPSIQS
Sequence of Hemagglutinin (Influenza A virus (A/Puerto Rico/8/1934(H1N1)), UniProt P03452) (P03452 344-565 limits assumed): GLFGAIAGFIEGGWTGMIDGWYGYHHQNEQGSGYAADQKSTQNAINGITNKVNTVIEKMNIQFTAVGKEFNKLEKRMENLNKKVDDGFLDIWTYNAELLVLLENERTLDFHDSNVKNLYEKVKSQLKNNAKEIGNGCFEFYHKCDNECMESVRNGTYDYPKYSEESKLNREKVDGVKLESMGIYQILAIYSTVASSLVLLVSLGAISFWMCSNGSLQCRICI

For `CSCC[C@H](NC(=O)[C@@H](NC(=O)[C@@H]1CCCN1C(=O)[C@H](CO)NC(=O)[C@H](CC(C)C)NC(=O)[C@H](CCCN=C(N)N)NC(=O)[C@H](C)N)[C@@H](C)O)C(=O)N[C@H](C(=O)N[C@@H](Cc1cnc[nH]1)C(=O)N1CCC[C@H]1C(=O)N[C@@H](CC(N)=O)C(=O)NCC(=O)N[C@@H](C)C(=O)N[C@@H](CCC(N)=O)C(=O)N1CCC[C@H]1C(=O)O)C(C)C`, the Kd was 0.016 µM in experiment [1], 0.0086 µM in experiment [2] and 0.0078 µM in experiment [3].
As to `CSCC[C@H](NC(=O)[C@@H](NC(=O)[C@H](CCCNC(=N)N)NC(=O)[C@@H]1CCCN1C(=O)[C@H](CC(C)C)NC(=O)[C@H](C)NC(=O)[C@H](C)N)[C@H](C)O)C(=O)N[C@H](C(=O)N[C@@H](Cc1cnc[nH]1)C(=O)N1CCC[C@H]1C(=O)N[C@@H](CCCCN)C(=O)N1CCC[C@H]1C(=O)N[C@@H](C)C(=O)N[C@@H](CCC(N)=O)C(=O)N1CCC[C@H]1C(=O)N[C@@H](CCCCNC(=O)CCCC[C@@H]1SC[C@@H]2NC(=O)N[C@@H]21)C(N)=O)C(C)C`, the result in experiment [4] and in experiment [5] was inactive.
Regarding `CCCCCCCCCCCCCCCCCC(=O)N[C@@H](C)C(=O)N[C@@H](CCCNC(=N)N)C(=O)N[C@@H](CC(C)C)C(=O)N1CCC[C@H]1C(=O)N[C@@H](CCCNC(=N)N)C(N)=O` (Stearoyl-ARLPR-NH2), the figures for the IC50 in the experiment with Influenza A virus and in the experiment on H3N2 subtype were 1.6 µM and 1.9 µM, respectively.
Take `CCCCCCCCCCCCCCCCCC(=O)N[C@@H](C)C(=O)N[C@@H](CCCNC(=N)N)C(=O)N[C@@H](CC(C)C)C(=O)N1CCC[C@H]1C(=O)N[C@@H](CCCNC(=N)N)C(=O)N[C@@H](CC(N)=O)C(=O)N[C@@H](CCSC)C(=O)N[C@H](C(=O)N[C@@H](Cc1cnc[nH]1)C(=O)N[C@@H](Cc1cnc[nH]1)C(=O)N[C@@H](CCCCN)C(=O)N[C@H](C(=O)N[C@@H](C)C(=O)N[C@@H](CCC(N)=O)C(=O)N1CCC[C@H]1C(N)=O)[C@@H](C)O)C(C)C` (Stearoyl-ARLPRNMVHHKTAQP-NH2): the IC50 came out at 15 µM in the experiment with Influenza A virus and 6.2 µM in the experiment on H3N2 subtype.
Taken in the same sequence, the figures for `CCCCCCCCCCCCCCCCCC(=O)N[C@@H](C)C(=O)N[C@@H](CCCNC(=N)N)C(=O)N[C@@H](CC(C)C)C(=O)N1CCC[C@H]1C(=O)N[C@@H](CCCNC(=N)N)C(=O)N[C@@H](CO)C(=O)N[C@@H](CCSC)C(=O)N[C@H](C(=O)N[C@@H](Cc1cnc[nH]1)C(=O)N[C@@H](Cc1cnc[nH]1)C(=O)N[C@@H](CCCCN)C(=O)N1CCC[C@H]1C(=O)N[C@@H](C)C(=O)N[C@@H](CCC(N)=O)C(=O)N1CCC[C@H]1C(N)=O)C(C)C` (Stearoyl-ARLPRSMVHHKPAQP-NH2) were 22 µM and 8.9 µM.
For `CCCCCCCCCCCCCCCCCC(=O)N[C@@H](C)C(=O)N[C@@H](CCCNC(=N)N)C(=O)N[C@@H](CC(C)C)C(=O)N1CCC[C@H]1C(=O)N[C@@H](CCCNC(=N)N)C(=O)N[C@H](C(=O)N[C@@H](CC(C)C)C(=O)N[C@H](C(=O)N[C@@H](Cc1cnc[nH]1)C(=O)N1CCC[C@H]1C(=O)N[C@@H](CCCCN)C(=O)N[C@@H](Cc1cnc[nH]1)C(=O)N[C@@H](C)C(=O)N[C@@H](CCC(N)=O)C(=O)N[C@@H](C)C(N)=O)C(C)C)[C@@H](C)O` (Stearoyl-ARLPRTLVHPKHAQA-NH2), in that order: 13.5 µM and 7.6 µM.
Turning to `CCCCCCCCCCCCCCCCCC(=O)N[C@@H](C)C(=O)N[C@@H](CCCNC(=N)N)C(=O)N[C@@H](CC(C)C)C(=O)N1CCC[C@H]1C(=O)N[C@@H](CCCNC(=N)N)C(=O)N[C@H](C(=O)N[C@@H](CCSC)C(=O)N[C@H](C(N)=O)C(C)C)[C@@H](C)O` (Stearoyl-ARLPRTMV-NH2), the IC50 with Influenza A virus came out at 4.2 µM; in the experiment on H3N2 subtype, 3 µM.
For `CCCCCCCCCCCCCCCCCC(=O)N[C@@H](C)C(=O)N[C@@H](CCCNC(=N)N)C(=O)N[C@@H](CC(C)C)C(=O)N1CCC[C@H]1C(=O)N[C@@H](CCCNC(=N)N)C(=O)N[C@H](C(=O)N[C@@H](CCSC)C(=O)N[C@H](C(=O)N[C@@H](Cc1cnc[nH]1)C(=O)N1CCC[C@H]1C(=O)N[C@@H](CCCCN)C(=O)N1CCC[C@H]1C(=O)N[C@@H](C)C(=O)N[C@@H](CCC(N)=O)C(=O)N1CCC[C@H]1C(N)=O)C(C)C)[C@@H](C)O` (Stearoyl-ARLPRTMVHPKPAQP-NH2), in that order: 15 µM and 11 µM.
As to `CCCCCCCCCCCCCCCCCC(=O)N[C@@H](C)C(=O)N[C@@H](CCCNC(=N)N)C(=O)N[C@@H](CC(C)C)C(=O)N1CCC[C@H]1C(=O)N[C@@H](CCCNC(=N)N)C(=O)N[C@H](C(=O)N[C@@H](CCSC)C(=O)N[C@H](C(=O)N[C@@H](Cc1cnc[nH]1)C(=O)N1CCC[C@H]1C(=O)N[C@@H](CCCCN)C(=O)N[C@H](C(=O)N[C@@H](C)C(=O)N[C@@H](Cc1cnc[nH]1)C(=O)N[C@@H](CCC(N)=O)C(N)=O)[C@@H](C)O)C(C)C)[C@@H](C)O` (Stearoyl-ARLPRTMVHPKTAHQ-NH2), the IC50 was 13 µM in the experiment on Influenza A virus and 8 µM in the experiment on H3N2 subtype.
Taken in the same sequence, the figures for `CCCCCCCCCCCCCCCCCC(=O)N[C@@H](C)C(=O)N[C@@H](CCCNC(=N)N)C(=O)N[C@@H](CC(C)C)C(=O)N1CCC[C@H]1C(=O)N[C@@H](CCCNC(=N)N)C(=O)N[C@H](C(=O)N[C@@H](CCSC)C(=O)N[C@H](C(=O)N[C@@H](Cc1cnc[nH]1)C(=O)N[C@@H](CO)C(=O)N[C@@H](CCCCN)C(=O)N1CCC[C@H]1C(=O)N[C@@H](C)C(=O)N[C@@H](CCC(N)=O)C(=O)N1CCC[C@H]1C(=O)O)C(C)C)[C@@H](C)O` (Stearoyl-ARLPRTMVHSKPAQP-OH) were 41 µM and 6.8 µM.
Consider `CCCCCCCCCCCCCCCCCC(=O)N[C@@H](C)C(=O)N[C@@H](CCCNC(=N)N)C(=O)N[C@@H](CC(C)C)C(=O)N[C@@H](CO)C(=O)N1CCC[C@H]1C(=O)N[C@H](C(=O)N[C@@H](CCSC)C(=O)N[C@H](C(=O)N[C@@H](Cc1cnc[nH]1)C(=O)N1CCC[C@H]1C(=O)N[C@@H](CC(N)=O)C(=O)NCC(=O)N[C@@H](C)C(=O)N[C@@H](CCC(N)=O)C(=O)N1CCC[C@H]1C(N)=O)C(C)C)[C@@H](C)O` (Stearoyl-ARLSPTMVHPNGAQP-NH2), for which, in the experiment with Influenza A virus, the IC50 is greater than 1000 µM.
As for `CCCCCCCCCCCCCCCCCC(=O)N[C@@H](CCCNC(=N)N)C(=O)N[C@H](C(=O)N[C@@H](CCSC)C(=O)N[C@H](C(=O)N[C@@H](Cc1cnc[nH]1)C(=O)N1CCC[C@H]1C(=O)N[C@@H](CCCCN)C(N)=O)C(C)C)[C@@H](C)O` (Stearoyl-RTMVHPK-NH2), the IC50 was greater than 100 µM in the experiment on Influenza A virus and 11 µM in the experiment on H3N2 subtype.
`CCCCCCCCCCCCCCCCCC(=O)N[C@H](C(=O)N[C@@H](CCCNC(=N)N)C(=O)N[C@@H](CC(C)C)C(=O)N1CCC[C@H]1C(=O)N[C@@H](CCCNC(=N)N)C(=O)N[C@H](C(=O)N[C@@H](CCSC)C(=O)N[C@@H](CC(C)C)C(=O)N[C@@H](Cc1cnc[nH]1)C(=O)N[C@@H](Cc1cnc[nH]1)C(=O)N[C@@H](CCCCN)C(=O)N1CCC[C@H]1C(=O)N[C@@H](C)C(=O)N[C@@H](CCC(N)=O)C(=O)N[C@@H](C)C(N)=O)[C@@H](C)O)[C@@H](C)O` (Stearoyl-TRLPRTMLHHKPAQA-NH2): the IC50 in the experiment with Influenza A virus came to 5.1 µM; with H3N2 subtype, 10 µM.
As for `CCCCCCCCCCCCCCCCCC(=O)N[C@H](C(=O)N[C@@H](Cc1cnc[nH]1)C(=O)N1CCC[C@H]1C(=O)N[C@@H](CCCCN)C(=O)N1CCC[C@H]1C(=O)N[C@@H](C)C(=O)N[C@@H](CCC(N)=O)C(=O)N1CCC[C@H]1C(N)=O)C(C)C` (Stearoyl-VHPKPAQP-NH2), the results for the IC50 in the experiment on Influenza A virus and in the experiment with H3N2 subtype were 10 µM and 59 µM, respectively.
Taken in the same sequence, the figures for `CCCCCCCCCCCCCCCCCC(=O)N[C@H](C(=O)N[C@@H](CCSC)C(=O)N[C@H](C(=O)N[C@@H](CCCNC(=N)N)C(=O)N1CCC[C@H]1C(=O)N[C@@H](CC(C)C)C(=O)N[C@@H](CCCNC(=N)N)C(=O)N[C@@H](C)C(N)=O)[C@@H](C)O)C(C)C` (Stearoyl-VMTRPLRA-NH2) were greater than 100 µM and greater than 100 µM.
As for H-EPYGFIAFSRAAHSP-OH, the Kd is 0.03 µM in experiment [1], 0.02 µM in experiment [2] and 0.03 µM in experiment [3].
Consider H-GRPPDSVFRSRGWLS-OH, for which the Kd was 0.02 µM in experiment [1], 0.0089 µM in experiment [2] and 0.011 µM in experiment [3].
Taken in the same sequence, the figures for H-GRVPVFGLSPLFKVE-OH were 0.019 µM, 0.016 µM and 0.0078 µM.
For the compound “H-IDIAFSSLALADISR-OH [IDIAFSSLALADISR] [listing 1 of 2 here]”, the affinity in experiment [3], expressed as Kd, was 0.019 µM.
As for “H-IDIAFSSLALADISR-OH [IDIAFSSLALADISR] [listing 2 of 2 here]”, the Kd in experiment [1] was found to be 0.03 µM; in experiment [2], 0.013 µM.
